Laboratory results published in PubChem BioAssay AID2340 (Sanford-Burnham Center for Chemical Genomics, 2010).
The source made the active and inactive calls.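 Rule for the calls: active = potency EC50 below 10 µM in the dose response test; inactive = the rest.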

molecular target: G-protein coupled receptor 35 (Homo sapiens) (UniProt Q9HC97); experiment: beta-arrestin-GFP translocation driven by GPR35 – imaging, U2OS, powder samples, selectivity assay, SAR follow-up (AID 2340)
Method in brief: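 Benchmarks – zaprinast 10 µM as positive control · System – human U2OS cells stably co-expressing GPR35 and beta-arrestin-GFP · Signal – imaging of fixed, DAPI-stained arrestin-GFP cells · Incubation – 45 min at 37 °C · Medium – serum-starved cells · Read-out basis – Arrestin-GFP spot versus cytoplasm intensity ratio, non-linear sigmoidal curve fit · Repeats – duplicate wells per dose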

Sequence of G-protein coupled receptor 35 (Homo sapiens) (Q9HC97 whole entry, looked up): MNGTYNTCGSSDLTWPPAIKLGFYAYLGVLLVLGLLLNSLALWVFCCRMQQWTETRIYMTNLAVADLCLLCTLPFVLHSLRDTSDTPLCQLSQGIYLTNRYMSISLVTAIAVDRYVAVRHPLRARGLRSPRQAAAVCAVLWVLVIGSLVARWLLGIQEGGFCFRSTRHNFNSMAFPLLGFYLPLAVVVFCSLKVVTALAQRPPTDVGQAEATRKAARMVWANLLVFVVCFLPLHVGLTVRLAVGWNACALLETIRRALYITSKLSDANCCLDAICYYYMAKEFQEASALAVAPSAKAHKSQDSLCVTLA

EC50	Structure (SMILES)
> 32 µM (inactive)	CN(C)S(=O)(=O)c1ccc(N2CCCC2)c(C(=O)N2CCN(c3ccc([N+](=O)[O-])cc3)CC2)c1
> 32 µM (inactive)	COc1cc2c(cc1NC(=O)C(C)Sc1ccc(NC(C)=O)cc1)oc1ccccc12 (stereo unspecified)
> 32 µM (inactive)	COc1ccc(S(=O)(=O)N2CCOCC2)cc1NC(=O)c1cc2c(s1)CCCC2
> 32 µM (inactive)	CC(C)NS(=O)(=O)c1ccc(NC(=S)NC(=O)c2ccc(-c3ccccc3)cc2)cc1
> 32 µM (inactive)	COc1ccc2c(c1)cc(C)c1nnc(SCC(=O)N(C)c3nc(-c4ccccc4)cs3)n12
> 32 µM (inactive)	Cc1cccc(N2CCN(C(=O)c3cc(S(=O)(=O)N(C)C)ccc3N3CCCC3)CC2)c1C
> 32 µM (inactive)	O=C(CSc1nc2ccccc2s1)N1c2ccccc2Sc2ccc(Cl)cc21
> 32 µM (inactive)	COc1ccccc1/C=C/C(=O)NC(=S)Nc1ccc(S(=O)(=O)N(C)c2ccccc2)cc1
> 32 µM (inactive)	CC(Sc1nc2cc(Cl)ccc2s1)C(=O)Nc1cccc(S(=O)(=O)N2CCOCC2)c1 (stereo unspecified)
> 32 µM (inactive)	CC(C)Oc1ccc(S(=O)(=O)N2CCOCC2)cc1NC(=O)c1ccc(N2CCCC2=O)cc1

Second part, the compound before the results:

Structure (SMILES)	EC50
CCCN(CCC)Cc1c(C(=O)NN=C/C(C)=C\c2ccco2)nnn1-c1nonc1N	> 32 µM (inactive)
C/C(C=NNC(=O)c1nnn(-c2nonc2N)c1CN1CCC(C)CC1)=C/c1ccccc1	> 32 µM (inactive)
C=CCN(CC=C)S(=O)(=O)c1ccc(NC(=S)NC(=O)c2ccc(-c3ccccc3)cc2)cc1	> 32 µM (inactive)
Cc1occc1C(=O)Nc1ccc(OCc2ccccc2)cc1	> 32 µM (inactive)
COc1ccc(-c2csc(NC(=O)CSc3nnc4c(C)cc5ccccc5n34)n2)cc1	> 32 µM (inactive)
CCCN(CCC)Cc1c(C(=O)NN=Cc2c[nH]c3ccccc23)nnn1-c1nonc1N	> 32 µM (inactive)
CCCN(CCC)Cc1c(C(=O)NN=C/C(C)=C\c2ccccc2)nnn1-c1nonc1N	> 32 µM (inactive)
CC(C)=CC(=O)Nc1ccc(OCc2ccccc2)cc1	> 32 µM (inactive)
COc1ccc2cc(C)c3nnc(SCC(=O)Nc4nc(-c5ccc(F)cc5)cs4)n3c2c1	> 32 µM (inactive)
COc1cc2c(cc1NC(=O)CSc1ccccc1)oc1ccccc12	> 32 µM (inactive)
O=C(CSc1nc2ccccc2s1)N1c2ccccc2Sc2ccc(C(F)(F)F)cc21	> 32 µM (inactive)
